Measurements taken from ChEMBL document CHEMBL1122900, “Effects of alkyl and aryl substitution on the myocardial specificity of radioiodinated phosphonium, arsonium, and ammonium cations” (J Med Chem, 1985).

What was measured:
Rattus norvegicus [1] = assay: Evaluated for the distribution of radioactivity in tissues of female Fischer rats kidneys after 60 minutes intravenous administration; dose/g, range 3.33-4.68; type: ADME, organism-based, Kidney; conditions: in vivo, 1 h
Rattus norvegicus [2] = assay: Evaluated for the distribution of radioactivity in tissues of female Fischer rats liver after 60 minutes intravenous administration; dose/g, range 0.14-0.19; type: ADME, organism-based; conditions: in vivo, 1 h
Summary of the method: (§1)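 Female Fischer 344 rats (10-12 weeks, 170-200 g), fed ad libitum, got a single iv tail-vein injection under ether anaesthesia of the 125I-labelled cation (2.85-8.38 μCi). The tracer was dissolved in Me2SO, diluted with saline to 1% Me2SO and filtered. At the set times rats were killed by cervical fracture and blood taken by cardiac puncture. Organs were rinsed, blotted, weighed and gamma-counted against injectate standards. Results are %dose/g, mean and range, n=5. Thyroid weight was taken as 7.5 mg/100 g body weight.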

Rattus norvegicus [3] = assay: Evaluated for the distribution of radioactivity in tissues of female Fischer rats blood after 60 minutes intravenous administration; dose/g, range 0.16-0.21; type: ADME, organism-based; conditions: in vivo, 1 h
Rattus norvegicus [4] = assay: Evaluated for the distribution of radioactivity in tissues of female Fischer rats lungs after 60 minutes intravenous administration; dose/g, range 0.97-1.54; type: ADME, organism-based, Lung; conditions: in vivo, 1 h; summary of the method: as §1
Rattus norvegicus [5] = assay: Evaluated for the distribution of radioactivity in tissues of female Fischer rats kidneys after 30 minutes intravenous administration; dose/g, range 6.28-7.41; type: ADME, organism-based, Kidney; conditions: in vivo, 0.5 h
Rattus norvegicus [6] = assay: Evaluated for the distribution of radioactivity in tissues of female Fischer rats lungs after 30 minutes intravenous administration; dose/g, range 1.07-1.30; type: ADME, organism-based, Lung; conditions: in vivo, 0.5 h; summary of the method: as §1
Rattus norvegicus [7] = assay: Evaluated for the distribution of radioactivity in tissues of female Fischer rats heart after 5 minutes intravenous administration; dose/g, range 2.72-3.52; type: ADME, organism-based; conditions: in vivo
Rattus norvegicus [8] = assay: Evaluated for the distribution of radioactivity in tissues of female Fischer rats thyroid after 60 minutes intravenous administration; dose/g, range 55-102; type: ADME, organism-based, Thyroid gland; conditions: in vivo, 1 h; summary of the method: as §1
Rattus norvegicus [9] = assay: Evaluated for the distribution of radioactivity in tissues of female Fischer rats thyroid after 30 minutes intravenous administration; dose/g, range 33-60; type: ADME, organism-based, Thyroid gland; conditions: in vivo, 0.5 h; summary of the method: as §1
Rattus norvegicus [10] = assay: Evaluated for the distribution of radioactivity in tissues of female Fischer rats liver after 5 minutes intravenous administration; dose/g, range 0.93-1.20; type: ADME, organism-based; conditions: in vivo; summary of the method: as §1
Rattus norvegicus [11] = assay: Evaluated for the distribution of radioactivity in tissues of female Fischer rats liver after 30 minutes intravenous administration.; dose/g, range 0.23-0.29; type: ADME, organism-based; conditions: in vivo, 0.5 h
Rattus norvegicus [12] = assay: Evaluated for the distribution of radioactivity in tissues of female Fischer rats blood after 30 minutes intravenous administration; dose/g, range 0.25-0.32; type: ADME, organism-based; conditions: in vivo, 0.5 h
Rattus norvegicus [13] = assay: Evaluated for the distribution of radioactivity in tissues of female Fischer rats blood after 5 minutes intravenous administration; dose/g, range 0.44-0.52; type: ADME, organism-based; conditions: in vivo
Rattus norvegicus [14] = assay: Evaluated for the distribution of radioactivity in tissues of female Fischer rats lungs after 5 minutes intravenous administration; dose/g, range 1.20-1.52; type: ADME, organism-based, Lung; conditions: in vivo; summary of the method: as §1
Rattus norvegicus [15] = assay: Evaluated for the distribution of radioactivity in tissues of female Fischer rats thyroid after 5 minutes intravenous administration; dose/g, range 29-36; type: ADME, organism-based, Thyroid gland; conditions: in vivo; summary of the method: as §1
Rattus norvegicus [16] = assay: Evaluated for the distribution of radioactivity in tissues of female Fischer rats kidneys after 5 minutes intravenous administration; dose/g, range 9.87-11.9; type: ADME, organism-based, Kidney; conditions: in vivo
Rattus norvegicus [17] = assay: Evaluated for the distribution of radioactivity in tissues of female Fischer rats heart after 30 minutes intravenous administration; dose/g, range 2.47-2.96; type: ADME, organism-based; conditions: in vivo, 0.5 h
Rattus norvegicus [18] = assay: Evaluated for the distribution of radioactivity in tissues of female Fischer rats heart after 60 minutes intravenous administration; dose/g, range 2.88-4.32; type: ADME, organism-based; conditions: in vivo, 1 h
Rattus norvegicus [19] = assay: Evaluated for the distribution of radioactivity in tissues of female Fischer rats lungs after 30 minutes intravenous administration; dose/g, range 1.12-1.39; type: ADME, organism-based, Lung; conditions: in vivo, 0.5 h; summary of the method: as §1
Rattus norvegicus [20] = assay: Evaluated for the distribution of radioactivity in tissues of female Fischer rats liver after 30 minutes intravenous administration; dose/g, range 0.22-0.30; type: ADME, organism-based; conditions: in vivo, 0.5 h
Rattus norvegicus [21] = assay: Evaluated for the distribution of radioactivity in tissues of female Fischer rats kidneys after 5 minutes intravenous administration; dose/g, range 11.7-14.6; type: ADME, organism-based, Kidney; conditions: in vivo
Rattus norvegicus [22] = assay: Evaluated for the distribution of radioactivity in tissues of female Fischer rats blood after 60 minutes intravenous administration; dose/g, range 0.15-0.20; type: ADME, organism-based; conditions: in vivo, 1 h
Rattus norvegicus [23] = assay: Evaluated for the distribution of radioactivity in tissues of female Fischer rats thyroid after 60 minutes intravenous administration; dose/g, range 32-43; type: ADME, organism-based, Thyroid gland; conditions: in vivo, 1 h; summary of the method: as §1
Rattus norvegicus [24] = assay: Evaluated for the distribution of radioactivity in tissues of female Fischer rats blood after 30 minutes intravenous administration; dose/g, range 0.18-0.24; type: ADME, organism-based; conditions: in vivo, 0.5 h
Rattus norvegicus [25] = assay: Evaluated for the distribution of radioactivity in tissues of female Fischer rats heart after 60 minutes intravenous administration; dose/g, range 3.21-3.92; type: ADME, organism-based; conditions: in vivo, 1 h
Rattus norvegicus [26] = assay: Evaluated for the distribution of radioactivity in tissues of female Fischer rats thyroid after 5 minutes intravenous administration; dose/g, range 16-32; type: ADME, organism-based, Thyroid gland; conditions: in vivo; summary of the method: as §1
Rattus norvegicus [27] = assay: Evaluated for the distribution of radioactivity in tissues of female Fischer rats kidneys after 30 minutes intravenous administration; dose/g, range 6.47-10.2; type: ADME, organism-based, Kidney; conditions: in vivo, 0.5 h
Rattus norvegicus [28] = assay: Evaluated for the distribution of radioactivity in tissues of female Fischer rats blood after 5 minutes intravenous administration; dose/g, range 0.32-0.46; type: ADME, organism-based; conditions: in vivo
Rattus norvegicus [29] = assay: Evaluated for the distribution of radioactivity in tissues of female Fischer rats heart after 30 minutes intravenous administration; dose/g, range 2.67-3.69; type: ADME, organism-based; conditions: in vivo, 0.5 h
Rattus norvegicus [30] = assay: Evaluated for the distribution of radioactivity in tissues of female Fischer rats liver after 60 minutes intravenous administration; dose/g, range 0.15-0.19; type: ADME, organism-based; conditions: in vivo, 1 h; summary of the method: as §1
Rattus norvegicus [31] = assay: Evaluated for the distribution of radioactivity in tissues of female Fischer rats kidneys after 60 minutes intravenous administration; dose/g, range 5.02-6.57; type: ADME, organism-based, Kidney; conditions: in vivo, 1 h
Rattus norvegicus [32] = assay: Evaluated for the distribution of radioactivity in tissues of female Fischer rats lungs after 5 minutes intravenous administration; dose/g, range 1.18-1.44; type: ADME, organism-based, Lung; conditions: in vivo; summary of the method: as §1
Rattus norvegicus [33] = assay: Evaluated for the distribution of radioactivity in tissues of female Fischer rats lungs after 60 minutes intravenous administration; dose/g, range 0.94-1.36; type: ADME, organism-based, Lung; conditions: in vivo, 1 h; summary of the method: as §1
Rattus norvegicus [34] = assay: Evaluated for the distribution of radioactivity in tissues of female Fischer rats thyroid after 30 minutes intravenous administration; dose/g, range 29-44; type: ADME, organism-based, Thyroid gland; conditions: in vivo, 0.5 h; summary of the method: as §1
Rattus norvegicus [35] = assay: Evaluated for the distribution of radioactivity in tissues of female Fischer rats heart after 5 minutes intravenous administration; dose/g, range 2.82-3.86; type: ADME, organism-based; conditions: in vivo
Rattus norvegicus [36] = assay: Evaluated for the distribution of radioactivity in tissues of female Fischer rats liver after 5 minutes intravenous administration; dose/g, range 1.06-1.70; type: ADME, organism-based; conditions: in vivo; summary of the method: as §1

## I/C=C/CCC[P+](C1CCCCC1)(C1CCCCC1)C1CCCCC1.[I-]
Rattus norvegicus [1]
  Distribution: 4.15%
Rattus norvegicus [2]
  Distribution: 0.17%
Rattus norvegicus [3]
  Distribution: 0.19%
Rattus norvegicus [4]
  Distribution: 1.16%
Rattus norvegicus [5]
  Distribution: 6.89%
Rattus norvegicus [6]
  Distribution: 1.2%
Rattus norvegicus [7]
  Distribution: 2.99%
Rattus norvegicus [8]
  Distribution: 71%
Rattus norvegicus [9]
  Distribution: 45%
Rattus norvegicus [10]
  Distribution: 1.06%
Rattus norvegicus [11]
  Distribution: 0.25%
Rattus norvegicus [12]
  Distribution: 0.28%
Rattus norvegicus [13]
  Distribution: 0.47%
Rattus norvegicus [14]
  Distribution: 1.31%
Rattus norvegicus [15]
  Distribution: 31%
Rattus norvegicus [16]
  Distribution: 11.06%
Rattus norvegicus [17]
  Distribution: 2.67%
Rattus norvegicus [18]
  Distribution: 3.42%

## I/C=C/CCC[P+](c1ccccc1)(C1CCCCC1)C1CCCCC1.[I-]
Rattus norvegicus [19]
  Distribution: 1.24%
Rattus norvegicus [20]
  Distribution: 0.26%
Rattus norvegicus [21]
  Distribution: 13.07%
Rattus norvegicus [22]
  Distribution: 0.17%
Rattus norvegicus [23]
  Distribution: 39%
Rattus norvegicus [24]
  Distribution: 0.2%
Rattus norvegicus [25]
  Distribution: 3.47%
Rattus norvegicus [26]
  Distribution: 25%
Rattus norvegicus [27]
  Distribution: 8.41%
Rattus norvegicus [28]
  Distribution: 0.37%
Rattus norvegicus [29]
  Distribution: 3.17%
Rattus norvegicus [30]
  Distribution: 0.17%
Rattus norvegicus [31]
  Distribution: 5.66%
Rattus norvegicus [32]
  Distribution: 1.32%
Rattus norvegicus [33]
  Distribution: 1.15%
Rattus norvegicus [34]
  Distribution: 38%
Rattus norvegicus [35]
  Distribution: 3.44%
Rattus norvegicus [36]
  Distribution: 1.39%
